{
  "source": "ChEMBL document CHEMBL3120097",
  "about": "“HCV NS5A replication complex inhibitors. Part 4. Optimization for genotype 1a replicon inhibitory activity” (J Med Chem, 2014)",
  "key": {"Hepatitis C virus [1]": {"test_system": "Hepatitis C virus", "assay": "Antiviral activity against HCV genotype 1a H77c infected in human HuH7 cells after 72 hrs", "conditions": "Huh-7, 72 h"}, "[2]": {"test_system": "Bovine viral diarrhea virus 1", "assay": "Antiviral activity against BVDV infected in bovine MDBK cells after 72 hrs by luciferase reporter gene assay", "format": "functional, organism-based", "conditions": "Bovine viral diarrhea virus isolates and strains"}, "[3]": {"assay": "Cytotoxicity against bovine MDBK cells after 3 days by CellTitre-Blue assay", "format": "cell-based, Bos taurus", "conditions": "cattle"}, "Hepatitis C virus [4]": {"test_system": "Hepatitis C virus", "assay": "Antiviral activity against HCV genotype 1b infected in human HuH7 cells after 72 hrs by FRET assay", "format": "functional, organism-based, Hepacivirus hominis", "conditions": "Huh-7, 72 h", "outline": "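Replicon cells seeded 10K/well, attached overnight; compounds added with 0.5% v/v DMSO vehicle controls, typically 72 h. Alamar blue read first, then cells PBS-rinsed and lysed with reagent holding 150 mM NaCl and 20 μM final EDANS/DABCYL NS3 protease peptide; kinetic fluorescence 340/490 nm. EC₅₀ = concentration halving background-subtracted FRET signal versus DMSO wells.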"}},
  "data": [
    {"smiles": "O=C(Nc1ccc(/C=C/c2ccc(NC(=O)[C@@H]3CCCN3C(=O)c3cc4ccccc4cn3)cc2)cc1)[C@@H]1CCCN1C(=O)c1cc2ccccc2cn1", "values": [
      {"measurement": "EC50", "setting": "Hepatitis C virus [1]", "result": 3.1, "unit": "µM"},
      {"measurement": "EC50", "setting": "[2]", "result": "> 5", "unit": "µM"},
      {"measurement": "CC50 at 72 h", "setting": "[3]", "result": "> 10", "unit": "µM"},
      {"measurement": "EC50", "setting": "Hepatitis C virus [4]", "result": 0.28, "unit": "µM"}
    ]}
  ]
}
